FGF22 binding-1: FGF22 (human) thermal shift binding; Q9HCT0; recombinant FGF22 thermal shift, SYPRO orange fluorescence; percent of sucrose octasulfate shift, DMSO zero; activity (Tm shift, normalised), % at 9.99 µM; 340,000 tested, 1.5% active;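 active = mean Tm shift, scaled 0 neutral to 100 positive control, at about 1.3% or above, every replicate too, limit read from the data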
Target sequence (Q9HCT0 whole entry, looked up): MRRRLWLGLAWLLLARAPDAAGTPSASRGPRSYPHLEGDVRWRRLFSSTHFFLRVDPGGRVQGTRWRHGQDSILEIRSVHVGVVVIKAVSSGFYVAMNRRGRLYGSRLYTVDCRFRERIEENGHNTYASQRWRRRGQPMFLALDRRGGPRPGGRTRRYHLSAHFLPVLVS
PAX8 reporter: inhibitors of PAX8 transcriptional activity in RMG-I cells. inhibition, % at 12.6 µM. RMG-I TPO-luciferase reporter, SteadyGlo, 24 h. AID 652154. 360,000 tested, 1.2% active;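 active = mean replicate inhibition at least 60% with every replicate also reaching 60%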;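 also: luciferase light reporting Pax8 driven TPO promoter activity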
FN deposit inh: fibronectin deposition inhibition | AH1F fibroblasts, Alexa488-fibronectin deposition fluorescence, overnight | inhibition, % at 12.6 µM | 350,000 tested, 0.086% active;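 active = mean inhibition across replicates of 30% or more, regardless of how many single replicates reach that level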
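Material: AH1F fibroblast monolayer depositing Alexa488-labelled fibronectin into matrix / Amount: 10000 AH1F cells per well / Signal: fluorescence 485/525 nm / Medium: DMEM, 2% serum / Compound: single dose, pinned / Incubation: 1 h cell adhesion before compound, then overnight fibronectin incubation / Reagent: Alexa488-FN, 24 nM final / Read-out: inhibition of fibronectin deposition signal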
EWS-Fli inh: EWS/Fli transcriptional activity inhibition. A673 NR0B1-luciferase reporter, viability-normalised. inhibition, % at 12.6 µM. 350,000 tested, 0.67% active. AID 651661;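 active = mean inhibition of at least 50% after viability correction, with every replicate also passing that limit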;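 also: firefly luciferase signal divided by Alamar Blue viability fluorescence both relative to DMSO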
Env fusion inh: inhibitors of HIV Env-mediated cell fusion; HeLa-JRFL Env/CEM21 cell fusion, luciferase; inhibition, % at 12.3 µM; 360,000 tested, 1.1% active; AID 651610;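 active = mean replicate inhibition score of at least 50 and every replicate individually at or above 50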
PGC1a acetyl inh: lowers PGC1a acetylation signal in U2OS cells; AID 651687; 350,000 tested, 0.17% active; inhibition, % at 15.6 µM; AlphaScreen anti-acetyl-lysine; with virally co-expressed GCN5 acetyltransferase;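 active = every replicate shows inhibition of at least 40%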
FGF22 binding-2: FGF22 (human) binding in thermal shift | shares compounds with FGF22 binding-1 | recombinant FGF22 thermal shift, SYPRO orange fluorescence | thermal shift activity, °C (ΔTm) at 38 µM | 1,000 tested, 2% active | AID 720646;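 active = fitted rise in melting shift crosses a set limit at or below the top valid dose tested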
FGF22 TSA DP: binds human FGF22 shifting its melting temperature. Tm shift (activity), % at 38 µM. 50 tested, under 10 active. Thermal shift assay, SYPRO orange, melting temperature shift. shares compounds with FGF22 binding-1;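 active = compounds whose fitted dose curve of melting temperature shift rises past a set threshold within the tested doses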
SYPRO no-protein: compound-only SYPRO artifact for FGF22 binders | shares compounds with FGF22 binding-1 | compound-only SYPRO orange thermal shift counter-screen, no protein | AC50, µM (highest dose often 38 µM) | 1,000 tested, 2% active | AID 743019;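 active = rising signal whose fitted curve reaches the 0.54 level within the top valid dose, showing a melting point, actives reach about 13 µM in these data; inactive = the rest, including activity in the opposite direction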; also: value is where the raw curve crosses a fixed level and not half-maximal
Numbers stand for hits; . = inactive; ? = inconclusive; / = no result shown; ! = not active in a repeat. Most compounds without a hit are left out; they make up all but 3.1% or so of the library.

SMILES	FGF22 binding-1	PAX8 reporter	FN deposit inh	EWS-Fli inh	Env fusion inh	PGC1a acetyl inh	FGF22 binding-2	SYPRO no-protein	others
COCC(=O)Nc1ccc2c(c1)[C@@H]1C[C@@H](CC(=O)NCc3ccccn3)O[C@@H](CO)[C@@H]1O2	1.3	.	.	.	.	.	.	.
CC(C)NC(=O)Nc1ccc2c(c1)C(=O)N([C@H](C)CO)C[C@H](C)[C@@H](CN(C)C(=O)NC(C)C)O2	1.6	.	.	.	.	.	.	.
CSc1ccc(/C=N/NC(=O)c2ccc3nc[nH]c3c2)cc1	2.2	.	/	.	.	.	/	.	FGF22 TSA DP=.
CO[C@H]1CN(C)C(=O)c2ccc(NS(=O)(=O)c3ccccc3Cl)cc2OC[C@@H](C)NC[C@@H]1C	.	/	.	.	.	.	/	/
CCC(=O)N1CC2(C1)[C@H](c1ccccc1)[C@H](CO)N2S(=O)(=O)Cc1ccccc1	16	.	/	.	/	.	.	.
CN1CCN(C(=O)C[C@@H]2C[C@@H]3c4cc(NC(=O)Nc5ccccc5F)ccc4O[C@@H]3[C@@H](CO)O2)CC1	.	.	.	.	.	.	/	/
COCC(=O)N(C)C[C@@H]1Oc2cc(C#CCC(C)C)ccc2S(=O)(=O)N([C@H](C)CO)C[C@H]1C	.	/	.	.	.	.	/	/
COc1ccccc1-c1ccc2n(c1=O)C[C@H]1[C@H](CO)[C@@H](C(=O)N(C)C)N(CC3CCOCC3)[C@@H]21	.	.	/	.	/	.	/	/
Cc1noc(C)c1S(=O)(=O)Nc1ccc2c(c1)C(=O)N([C@@H](C)CO)C[C@@H](C)[C@H](CN(C)S(=O)(=O)c1cccs1)O2	.	.	/	.	.	.	/	/
Cc1ccc(NC2=C(Cl)C(=O)c3ccccc3C2=O)cc1	.	.	.	?	.	?	/	/
CCS(=O)(=O)N[C@@H]1CC[C@H](CC(=O)Nc2ccc(-c3ccccc3)cc2)O[C@@H]1CO	1.2	.	.	.	.	.	.	.
COc1ccc2c3c(n(C)c2c1)[C@H](CO)N(C(=O)c1ccncc1)CC31CN(C)C1	.	/	/	.	/	.	/	/
Cc1ccccc1-c1ccccc1[C@H]1[C@@H](CO)N(C(=O)c2ccccc2)[C@H]1C#N	1.7	/	.	.	/	.	.	.
COCC(=O)Nc1ccc2c(c1)[C@H]1C[C@@H](CC(=O)NCCN3CCCCC3)O[C@H](CO)[C@H]1O2	1.3	.	.	.	.	.	.	.
Cc1noc(NS(=O)(=O)c2ccc(NC(=O)c3cccc(S(=O)(=O)N(C)c4ccccc4)c3)cc2)c1C	1.6	.	.	.	.	.	.	.
C[C@H]1CN([C@@H](C)CO)S(=O)(=O)c2ccc(-c3cncnc3)cc2O[C@@H]1CN(C)C(=O)Cc1ccccc1	.	.	/	.	.	.	/	/
O=C(O)c1ccccc1NS(=O)(=O)c1ccc2ccccc2c1	1.6	.	.	.	.	/	.	.
Cc1nnc(SCC(=O)Nc2ccccc2NC(=O)CSc2nnc(C)s2)s1	/	/	/	/	/	.	/	/
CN1C(=O)c2cc(NC(=O)c3cccc(F)c3)ccc2OC[C@H]2O[C@@H](CC(=O)NCC3CCCCC3)CC[C@H]21	2.3	.	.	.	.	/	.	.
C[C@H]1CCCCO[C@H](CN(C)C(=O)Nc2ccc(C(F)(F)F)cc2)[C@@H](C)CN([C@@H](C)CO)C(=O)c2cc(NC(=O)Nc3ccc(C(F)(F)F)cc3)ccc2O1	.	.	.	.	.	.	/	/
CCOc1cccc(C(=O)Nc2ccc3[nH]ncc3c2)c1	1.6	.	.	.	.	.	.	.	FGF22 TSA DP=.
Cn1nnnc1Sc1ncnc2scc(Br)c12	.	.	.	.	.	.	/	/
C[C@H](CO)N1C[C@H](C)[C@@H](CN(C)C(=O)Nc2cccc3ccccc23)Oc2c(NS(C)(=O)=O)cccc2C1=O	1.8	.	.	/	.	.	.	.
COc1cccc(NC(=O)CN(C)C(=O)c2ccc(N3CCCCC3)c([N+](=O)[O-])c2)c1	2.1	.	.	.	/	.	.	.
CN1C(=O)c2cc(NC(=O)c3cccc(F)c3)ccc2OC[C@@H]2O[C@H](CC(=O)NCC3CCCCC3)CC[C@@H]21	2.3!	.	.	.	.	/	.	.
SMILES	FGF22 binding-1	PAX8 reporter	FN deposit inh	EWS-Fli inh	Env fusion inh	PGC1a acetyl inh	FGF22 binding-2	SYPRO no-protein	others
C[C@H]1CN(C)C(=O)c2cc(N)ccc2O[C@@H]1CN(C)C(=O)OC(C)(C)C	/	/	.	/	/	/	/	/
S=c1[nH]c2cc3ccccc3cc2[nH]1	2.1	.	.	.	.	.	.	.
CN(C)CC(=O)Nc1ccc2c(c1)[C@H]1C[C@@H](CC(=O)NCC3CC3)O[C@H](CO)[C@H]1O2	1.3	.	.	.	.	.	.	.
O=C(OCC(=O)c1ccc(Cl)s1)c1ccc2ccccc2n1	1.7	.	.	.	.	.	.	.
O=C(CNS(=O)(=O)c1ccccc1F)OCC(=O)c1c[nH]c2ccccc12	.	.	.	.	/	.	/	/
CC1CN(C(=O)C(C)N2CCN(c3ccccc3Cl)CC2)CC(C)O1 (stereo unspecified)	16.7	.	.	.	.	/	.	.
CN(C)C(=O)C(=O)c1c(-c2ccccc2)cc2ccccn12	/	/	/	/	/	.	/	/
COc1cc(NC(=O)c2csc(N)n2)cc(C(=O)Nc2cccc(C(F)(F)F)c2)c1	1.6!	82!	.	61	.	.	.	11µM
COc1ccc(OC)c(NC(=O)NNC(=O)CCCOc2ccc(Cl)cc2C)c1	1.7	.	.	.	.	.	.	.
CCc1nc2ccccc2c(C(=O)O)c1C	/	/	.	/	.	.	/	/
O=C(Nc1cccc2ccccc12)c1cccc([N+](=O)[O-])c1	1.7	.	.	.	.	.	.	.
O=C(Nc1nc(=O)n(C(=O)C2CC2)s1)c1ccccc1	2.2	/	/	.	/	.	.	.
Cc1ccc2c(C)c(C(=O)Nc3ccc(S(N)(=O)=O)cc3)oc2c1C	.	.	.	.	.	.	/	/
CCCN(C)C[C@@H]1Oc2cc(C#CC(C)(C)O)ccc2S(=O)(=O)N([C@@H](C)CO)C[C@@H]1C	1.3	/	.	.	.	.	.	.
COc1ccc(S(=O)(=O)N2C[C@@H](O)COC[C@H]3O[C@@H](CC(=O)NCc4ccc(Cl)c(Cl)c4)CC[C@@H]32)cc1	.	.	.	.	.	.	/	/
N=c1ccn2c(n1)O[C@H]1[C@@H](CO)[C@H](O)O[C@H]12	.	.	.	.	.	.	/	/
COc1cccc(NC(=O)CN(C)C(=O)c2ccc(NC3CC3)c([N+](=O)[O-])c2)c1	2.6	.	.	.	/	.	.	.
Cc1nc2cc(C(=O)NCc3ccc4c(c3)OCO4)ccc2n1-c1ccc(Br)cc1	1.6	.	.	.	.	/	.	.
O=C(NCCc1ccc2c(c1)OCCO2)c1cc(F)cc(F)c1	/	.	.	/	.	.	/	/
C[C@@H]1CN([C@@H](C)CO)S(=O)(=O)c2ccc(-c3cccc(C#N)c3)cc2O[C@H]1CN(C)C(=O)c1ccc(F)cc1	.	/	/	.	.	.	/	/
CCc1nnc(NS(=O)(=O)c2ccc(NC(=S)NC(=O)/C=C/c3ccc([N+](=O)[O-])cc3)cc2)s1	2.5	.	.	.	.	.	.	.

Screens: PubChem, Broad Institute
